# OXTR agonist = human OXTR agonists, primary screen, fluorescence, CHO-OTR cells, Fluo-8 calcium | Oxytocin receptor (Homo sapiens), P30559 | Fluo-8 calcium fluorescence; normalized: DMSO 0%, oxytocin 100% | activation, % at 3 µM | 0.32% of 320,000 active;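 active means activation above the mean of all tested compounds plus 3 SD, cutoff set per screening run, cut at about 20% in these data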;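 further: peak over basal fluorescence ratio from a 100 s FLIPR kinetic read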
# CHRM4 antagonist = human M4 muscarinic receptor antagonists, primary screen, CHO cells, Fluo-8 calcium fluorescence; CHO-hM4 cells, ACh EC80; inhibition, % at 3 µM; 0.73% of 360,000 active;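 active means inhibition above its plate's cutoff, the mean inhibition of sample wells plus 3 SD, cut at about 27% in these data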;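 further: 0% = acetylcholine EC80 with DMSO and 100% = DMSO without agonist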
# Target sequence (P08173 whole entry, looked up): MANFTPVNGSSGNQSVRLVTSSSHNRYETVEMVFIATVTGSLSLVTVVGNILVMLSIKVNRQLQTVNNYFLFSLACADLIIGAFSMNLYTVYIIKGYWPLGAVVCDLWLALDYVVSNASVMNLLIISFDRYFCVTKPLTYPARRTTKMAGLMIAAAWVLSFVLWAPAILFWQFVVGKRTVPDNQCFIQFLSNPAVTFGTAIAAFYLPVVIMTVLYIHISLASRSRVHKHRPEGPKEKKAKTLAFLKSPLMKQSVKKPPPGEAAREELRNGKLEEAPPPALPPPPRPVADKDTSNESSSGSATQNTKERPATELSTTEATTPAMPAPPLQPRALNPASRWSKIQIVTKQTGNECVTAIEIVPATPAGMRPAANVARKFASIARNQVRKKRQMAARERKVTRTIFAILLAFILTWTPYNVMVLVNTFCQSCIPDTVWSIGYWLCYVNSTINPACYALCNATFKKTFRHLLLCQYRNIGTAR
# OXTR potentiate = human OXTR potentiators, primary screen, fluorescence, CHO-OTR cells, Fluo-8 calcium; 0.061% of 320,000 active; activation, % at 3 µM; Fluo-8 calcium fluorescence, potentiator mode; 0% = oxytocin EC15, 100% = EC100; Oxytocin receptor (Homo sapiens), P30559;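 active means activation above that plate's cutoff, the mean activation of tested compounds plus 3 SD, cut at about 6.6% in these data, passing the limit was not always enough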;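 further: 100% uses oxytocin at 75 nM as the full agonist control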
#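 assay system = CHO-OTR cells, human receptor | schedule = compound 6 min at room temperature before oxytocin, 100 s read | detection = Fluo-8 intracellular calcium fluorescence, ex 470-495, em 515-575 nm | evaluation = normalized max/min fluorescence ratio, % activation | control set = EC15 oxytocin alone as 0%, 75 nM oxytocin (EC100) as 100%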
# CHRM4 agonist = human M4 muscarinic receptor agonists, primary screen, CHO-K1 cells, Fluo-8 calcium fluorescence; Muscarinic acetylcholine receptor M4 (Homo sapiens), P08173; CHO-K1 hM4/Gqi5; vehicle 0%, full acetylcholine response 100%; activation, % at 3 µM; 0.14% of 360,000 active; AID 624127, 2012;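 active means activation above the run mean over all test wells plus 3 SD, cut at about 32% in these data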;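 further: peak over basal fluorescence ratio per well then scaled between controls; 0% = DMSO wells and 100% = acetylcholine at EC100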
# CHRM4 PAM = human M4 muscarinic receptor positive allosteric modulators, primary screen, CHO-K1 cells, Fluo-8 calcium fluorescence; Muscarinic acetylcholine receptor M4 (Homo sapiens), P08173; CHO-K1 hM4/Gqi5, ACh EC20; 0% = ACh EC20, 100% = maximal ACh; activation, % at 3 µM; 0.4% of 360,000 active; AID 624126, 2012;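 active means activation above its plate's cutoff, the mean activation of sample wells plus 3 SD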
# V1aR counter = agonists of human V1a receptor, primary screen, counter-screen for OXTR agonist project, fluorescence, CHO-V1R cells. Vasopressin V1a receptor (Homo sapiens), P37288. Fluo-8 calcium fluorescence, agonist mode; 0% DMSO, 100% 3 nM vasopressin. activation, % at 3 µM. 0.25% of 320,000 active. AID 2797, 2010;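 active means activation above the mean activation of all tested compounds plus 3 SD, per screening run, cut at about 20% in these data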;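 further: signal is peak over basal fluorescence ratio across a 100 second FLIPR read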
# Active calls of the source: *; x = not tested or not shown. Sampled rows, rich in hits. Any-hit rate of the full collection: about 1.5%.
SMILES,OXTR agonist,CHRM4 antagonist,OXTR potentiate,CHRM4 agonist,CHRM4 PAM,V1aR counter
COc1cc(C=O)ccc1OCCCOc1ccccc1C(=O)O,0,10,-3,0,32*,0
CC(=O)OC(C[N+]1(C)CCCCCC1)c1ccccc1 (stereo unspecified),-1,37*,-15,0,-15,0
O=C(NNC(=S)NC(=O)c1sc2ccccc2c1Cl)c1ccc(Cl)cc1,46*,5,-9,4,-6,57*
CCN(CC)CCNC(=O)c1ccc(Cl)c(S(=O)(=O)Nc2ccc(Cl)cc2)c1,1,8,-14,0,1,1
COC(=O)c1c(C)[nH]c(C(=O)CN2C(=O)C3CC=CCC3C2=O)c1C (stereo unspecified),1,0,-5,3,26*,0
Cc1ccc(C2N3CC4([N+](=O)[O-])CN2CC([N+](=O)[O-])(C3)C4(C)C)cc1 (stereo unspecified),-2,-12,0,1,3,0
COc1ccc2c(c1)CC/C(=C\c1ccc(OC)c(Cn3cccn3)c1)C2=O,7,5,-20,14,-17,7
CC(C)c1ccc(N2C(=O)/C(=C/N(C)C)SC2=S)cc1,38*,5,-19,5,-3,25*
OCC1(Cc2ccccc2)CCN(Cc2ccc(-c3ccco3)cc2)CC1,5,30*,-11,2,-20,0
O=C(COc1ccc2c(-c3ccccc3)cc(=O)oc2c1)N[C@H](Cc1c[nH]c2ccccc12)C(=O)O,-1,-6,-1,0,0,0
CN(C)c1c(F)cc(C(=O)NCc2ccccc2)cc1F,-3,-6,13,1,6,0
Cc1ccccc1-c1nc(CN2CCC(C(=O)NCCCN3CC(C)CC(C)C3)CC2)c(C)o1 (stereo unspecified),1,-13,-5,-1,8,0
CCOc1cc2[nH]c(=S)n(CCCCC(=O)NCc3ccco3)c(=O)c2cc1OCC,0,3,0,0,32*,-1
Cc1cc(NS(=O)(=O)c2ccc(NC(=O)/C=C/c3cccc(Cl)c3)cc2)no1,0,7,-7,0,-2,0
CC(Oc1ccc2c(-c3ccccc3)cc(=O)oc2c1)C(=O)N1CCOCC1 (stereo unspecified),2,8,3,2,-3,1
O=[N+]([O-])c1ccccc1S(=O)(=O)N1CCN(C2CCN(Cc3ccccc3)CC2)CC1,1,29*,-6,1,-14,0
COc1ccc(NC(=S)NC(=O)Cc2ccccc2)cc1,5,-10,-4,3,0,9
COc1ccc(CN2CCC[C@]3(N[C@H](c4ccccc4)[C@@H]4C(=O)N(Cc5ccccc5)C(=O)[C@@H]43)C2=O)cc1,x,-14,x,18,-8,x
CCC1(c2ccc(F)cc2)NC(=O)N(CC(=O)Nc2ccccc2Cl)C1=O (stereo unspecified),23*,7,-15,18,-4,22*
CCCCCCCCOc1ccc(C(=O)O)cc1,0,2,-7,2,22*,-1
CCCCn1c(N)c(N(CC(C)C)C(=O)c2cccc(S(=O)(=O)N3CCCCC3)c2)c(=O)[nH]c1=O,1,5,-6,0,22*,0
CC(=O)NCCC(=O)NCc1ccc(F)cc1,0,1,-15,1,22*,1
C=C(C)C(=O)Oc1ccc(N=Nc2ccc(C)cc2)ccc1=O,x,6,x,-3,3,x
N#C/C(=C/c1ccc(N2CCCCCC2)o1)c1cccc(F)c1,3,15,-4,4,-6,1
COc1ccc(CCn2c(-c3ccccc3)nc3c(c(=O)c4ccccc4n3C)c2=O)cc1,0,x,2,x,x,0
SMILES,OXTR agonist,CHRM4 antagonist,OXTR potentiate,CHRM4 agonist,CHRM4 PAM,V1aR counter
Cc1[nH]c(=O)c(C#N)c(C)c1CCC(=O)Nc1cc(S(C)(=O)=O)ccc1Cl,1,-33,1,0,20*,0
CCOCCCNC(=O)C(c1ccc(C)cc1)N(Cc1ccc2c(c1)OCO2)C(=O)CNC(C)=O (stereo unspecified),1,-2,-12,2,24*,0
Cc1csc(NC(=O)C2CCN(S(=O)(=O)c3ccc4c(c3)oc(=O)n4C)CC2)n1,-2,-15,-9,7,1,4
O=C(c1ccc(=O)oc1)N1CCN(C(c2ccccc2)c2ccccc2)CC1,1,43*,-4,3,-14,0
O=C(CN1CCN(C(c2ccccc2)c2ccccc2)CC1)N1CCOCC1,0,37*,-2,2,-16,1
O=C1CSC(=S)N1/N=C/c1cc(Br)c(O)c(Br)c1,158*,54*,-16,401*,-30,140*
COC(=O)c1cccc(N2C(=O)C[C@](Sc3ccc(C)cc3)(C(=O)OC)[C@H]2c2ccccc2)c1,x,27*,x,16,-12,x
CCCCNc1c(-c2ccc(SC(C)CC)c(OC)c2)nc2ccc(Cl)cn12 (stereo unspecified),-2,35*,-7,2,-12,-1
CCOC(=O)N1CCN(C(=O)CCCCn2c(=S)[nH]c3ccsc3c2=O)CC1,-1,-20,-8,0,19*,-1
OC(c1cccc(CN2CCCCC2)c1)c1ncc(-c2cccc3ccccc23)[nH]1 (stereo unspecified),x,-2,x,2,-8,x
CCOC(=O)C1CCN(C(=O)c2ccc(OC3CCN(C(=O)COC)CC3)cc2)CC1,x,-5,x,1,20*,x
O=C1CCC/C(=N/NC(=O)c2sc3ccccc3c2Cl)C1,12,21,-7,23,-17,32*
Cc1cc(C=C2C(=O)CCCC2=O)c(C)n1-c1ccccc1,-1,6,-8,1,30*,0
CC(CCc1ccc(O)cc1)N1CCC(Oc2ccc(C(=O)N3CCCC3)cc2)CC1 (stereo unspecified),x,20,x,0,-15,x
CCN(CC(=O)Nc1cc(C)on1)CC(=O)Nc1ccccc1C(F)(F)F,1,0,-4,2,8,0
O=S(=O)(c1ccc(Cl)cc1)N1CCN(C2CCN(Cc3ccccc3)CC2)CC1,1,15,-6,2,-15,1
